# Assay outcomes deposited in PubChem BioAssay by The Scripps Research Institute Molecular Screening Center.
# RORA inh – blocks the human nuclear receptor RORA; AID 561; 65,000 tested, 0.43% active; inhibition, % at 10 µM; CHO-K1 Gal4-RORA LBD luciferase reporter, luminescence;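 active = inhibition above the mean of all tested compounds plus 3 SD, cut at about 52% in these data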;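 also: 0% = RORA-transfected cells with DMSO and 100% = mock-transfected cells lacking RORA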
# Target sequence (P35398 whole entry, looked up, the tested form may be a part): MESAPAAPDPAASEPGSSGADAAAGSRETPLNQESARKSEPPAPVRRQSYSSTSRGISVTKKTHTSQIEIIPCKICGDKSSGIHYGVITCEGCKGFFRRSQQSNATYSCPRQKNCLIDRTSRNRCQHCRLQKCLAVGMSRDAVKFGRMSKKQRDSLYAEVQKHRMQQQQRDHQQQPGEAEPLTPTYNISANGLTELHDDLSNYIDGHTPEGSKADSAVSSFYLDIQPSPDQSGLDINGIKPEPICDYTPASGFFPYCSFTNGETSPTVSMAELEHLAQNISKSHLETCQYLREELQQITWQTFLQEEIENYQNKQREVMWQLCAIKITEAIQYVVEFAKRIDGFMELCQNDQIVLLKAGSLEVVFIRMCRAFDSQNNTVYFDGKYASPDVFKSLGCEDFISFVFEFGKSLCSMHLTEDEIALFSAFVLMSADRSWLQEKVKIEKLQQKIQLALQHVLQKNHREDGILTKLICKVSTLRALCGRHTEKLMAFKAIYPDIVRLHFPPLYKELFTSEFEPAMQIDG
#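 Test system: CHO-K1 cells with Gal4-hRORA LBD fusion and pG5-luc reporter / Compound: single concentration per compound, 10 µM final / Schedule: 20 h compound treatment, 37 °C / Signal: luminescence from basal luciferase reporter expression / Read-out: % inhibition / Control set: mock-transfected cells as 100%, +RORA DMSO cells as 0% / Replicates: tested once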
# Numbers without * were called inactive. Many of the other results were omitted from the sample, so hits are more common in it than they were.
SMILES,RORA inh
COc1ccc(NS(=O)(=O)c2cc(C(=O)O)ccc2C)cc1,-3.7
O=C(Nc1ccc2c(c1)OCO2)c1cc(C2CC2)on1,-59.7
CCN(CC)c1ccc(NC(=O)C2CC3CCC2C3)cc1 (stereo not given),-54.6
COc1ccc(CNc2cc(C)nc3ncnn23)c(OC)c1,67.0*
O=c1[nH]c(-c2ccncc2)nc2ccccc12,12.0
N#CC1=C(SCC(=O)c2ccccc2)NC2=C(C(=O)CCC2)C1c1ccco1 (stereo not given),-173.5
Cc1cccc(NC(=O)c2cnc3n(c2=O)CCS3)c1,-75.8
O=C(CS(=O)(=O)Cc1ccccc1)NCc1ccc2c(c1)OCO2,6.1
CC(=O)Nc1c(O)nc(SCC(=O)Nc2ccc(C(C)=O)cc2)[nH]c1=O,-58.1
CCCOc1ccc(N2CC(C(=O)Nc3ncccc3C)CC2=O)cc1 (stereo not given),19.2
COc1ccc(OCc2cccc(C(=O)O)c2)cc1,94.1*
Nc1nc(CSc2nc3ccccc3s2)nc(N2CCCCC2)n1,-14.1
Cn1nc(CC(=O)Nc2ccc3c(c2)OCCO3)c2ccccc2c1=O,74.8*
Brc1cccc(C2CC(c3ccccc3)n3nnnc3N2)c1 (stereo not given),-5.1
CCC/C(=C1/C(=O)CC(C)(C)C(C(=O)OC)C1=O)N1CCCC1 (stereo not given),-1.7
O=C1c2ccccc2S(=O)(=O)N1Cc1nc2ccccc2s1,53.7*
CCCCN(CCCC)C(=O)CN(C)S(=O)(=O)c1ccc2c(c1)n(C)c(=O)c(=O)n2C,3.7
O=C(Nc1sc2c(c1C(=O)O)CCCCC2)c1ccco1,-62.5
CC1(C)CC(=O)c2cc(OCC(=O)NCCN3CCCc4ccccc43)ccc2O1,-4.6
CCCCOc1ncnc2c1[nH]c1ccc(F)cc12,70.4*
O=C(CSc1nc2ccccc2c(=O)n1Cc1ccco1)c1ccc(F)cc1,-10.6
CC(=O)Oc1cccc(N2C(=O)C3C(C2=O)C2C=CC3C23CC3)c1 (stereo not given),7.4
COc1ccc(N2CCN(C(=O)CSc3nnc(CNc4ccccc4)o3)CC2)cc1,4.1
CCOC(=O)N1CCN(C(=O)CSc2nnc(CNC(=O)c3c(F)cccc3Cl)o2)CC1,-10.8
COc1ccc2nc(NCc3ccccc3)[nH]c2c1,-51.7
SMILES,RORA inh
COCC(C)NC(=O)CCS(=O)(=O)c1nc(-c2ccc(OC)cc2)cc(C(F)(F)F)n1 (stereo not given),17.2
Cc1cc(=O)oc2ccc(OC(=O)c3cccc(S(=O)(=O)N4CCOCC4)c3)cc12,-1.2
COc1ccccc1CNC(=O)C1COc2ccccc2O1 (stereo not given),1.9
CCOCCCn1c(C)nc2c(c1=O)c1nc3ccccc3nc1n2-c1ccc(C)cc1,8.1
COc1ccc(-c2nc(Cn3c(SCc4cccc(F)c4)nc4ccncc43)c(C)o2)cc1OC,2.9
CC1CCN(C(=O)CN2C(=O)c3ccccc3S2(=O)=O)CC1,-26.3
COc1ccc(NC(=O)CSc2nnc(Cn3c(=O)sc4ccccc43)n2C)c(OC)c1,-13.5
Cc1ccc(Nc2cc(C)nn2-c2nc(C)cc(=O)[nH]2)cc1,87.9*
Cc1cccc(C)c1OCC(=O)NCc1nnc(SCC(=O)NC2CCCCC2)n1C,4.4
COc1ccccc1Cc1noc(COc2cccc(C)c2C)n1,4.1
Cc1cc(C)nc(SCc2nnc(SCC(=O)Nc3ccc(Cl)c(C(F)(F)F)c3)o2)n1,17.5
CCOc1ccc(CCNC(=O)C(O)c2ccccc2)cc1 (stereo not given),3.2
CCc1ccc(S(=O)(=O)c2n[nH]n3c2nc(=O)c2ccccc23)cc1,2.7
O=C(NCCc1ccccc1)c1cc(-c2ccco2)on1,-68.8
Cc1ccc(NC(=O)Cn2nc(C)c3ccccc3c2=O)cc1F,6.6
CCC(CO)Nc1ncnc2c1cnn2-c1ccc(OC)cc1 (stereo not given),-61.0
CCN(CC)S(=O)(=O)c1ccc(NC(=O)c2ccccn2)cc1,-48.6
O=C(NCc1cccnc1)C1CCN(S(=O)(=O)N2CCOCC2)CC1,0.9
CCOC(=O)c1ccc(N2C(=O)CC(N(C)CCc3ccc(OC)c(OC)c3)C2=O)cc1 (stereo not given),-3.7
CCOC(=O)Cc1cc(=O)n2[nH]c(C)c(-c3ccccc3)c2n1,-5.6
Cn1c(SCC(=O)NC2CCCC2)nc2cccnc21,-2.3
CCOC(=O)C1=C(C)C(c2ccc(OC)cc2OC)NC(=O)N1 (stereo not given),5.9
COc1cccc(OC)c1OCCCc1c(C)n[nH]c1C,9.1
O=C(NC1=NCCS1)C1COc2ccccc2O1 (stereo not given),71.8*
CC(=O)c1cccc(-n2nnnc2SCC(=O)Nc2ccccc2N2CCCCC2)c1,-14.1
SMILES,RORA inh
O=C(O)CSc1nnc(Cn2nnc3ccccc32)n1CCc1ccccc1,21.7
COc1ccc(C(=O)Cn2c(N3CCOCC3)nc3c2c(=O)n(C)c(=O)n3C)cc1,-23.2
CCn1c2ccccc2c2cc(NC(=O)CSc3nnnn3-c3ccccc3)ccc21,62.9*
Cn1c(SCc2ccccc2)nnc1-c1ccc2c(c1)OCO2,-54.9
Cc1noc(C)c1S(=O)(=O)NC1CCCc2ccccc21 (stereo not given),-8.6
Cc1cc(C(=O)CN2C(=O)NC3(CCCc4ccccc43)C2=O)c(C)n1Cc1cccs1 (stereo not given),-30.5
Clc1nc2sccn2c1/C=N/n1cnc2ccccc21,-52.3
Cc1cc(C(=O)COC(=O)c2ccc3c(c2)OCO3)c(C)n1Cc1cccs1,26.7
CC1CCN(c2nc3ccc(C(=O)O)cc3s2)CC1,92.4*
Cn1nc(C(C)(C)C)cc1C(=O)NCc1ccc(N2CCCC2=O)cc1,85.8*
Cc1nn(-c2ccccc2)c(Cl)c1C(=O)N1CCN(c2ncnc3c2cnn3-c2ccccc2)CC1,37.2
O=c1c2ccccc2cnn1-c1nc2ccccc2s1,90.0*
CCOC(=O)Nc1ccc2c(c1)N(C(=O)N1CCN(C)CC1)c1ccccc1S2,-9.1
Cc1ccc(-c2cc3nc(C)cc(NCc4ccco4)n3n2)cc1,-59.1
COc1ccc(N2CCN(C(=O)C3CCC(Cn4c(=S)[nH]c5ccccc5c4=O)CC3)CC2)cc1 (stereo not given),-18.0
O=C1c2cccnc2C(O)N1Cc1cccs1 (stereo not given),-16.5
CCn1c(SCC(=O)NC(C)(C)C)nc(O)cc1=O,1.2
C=CCOc1cccc(C2/C(=C(/O)c3ccc(C)cc3)C(=O)C(=O)N2CCN2CCOCC2)c1 (stereo not given),-0.4
CCn1c(C)nc2cc(-c3nc4n(n3)Cc3ccccc3-4)ccc21,95.7*
CSCc1nnc(NC(=O)c2ccc(S(=O)(=O)N(CC(C)C)CC(C)C)cc2)o1,15.2
Cc1ccccc1NC(=O)c1cnc2ccccn2c1=O,53.5*
CCCCC(=O)Nc1ccc(C(=O)Nc2ccc(S(=O)(=O)N3CCCC3)cc2)cc1,12.0
Cc1ccc(NC(=O)NCCc2ccc(S(N)(=O)=O)cc2)cc1,27.0
COc1ccccc1N1CCN(CC(=O)Nc2ccc(C)c(F)c2)CC1,-2.3
COc1ccc(CCNC2=NCC(C)S2)cc1 (stereo not given),15.6
CN(C)S(=O)(=O)c1ccc(NC(=O)c2ccccn2)cc1,-56.7
O=C(O)c1ccc(CSc2nnc(-c3ccco3)o2)cc1,-10.3
CCS(=O)(=O)N1CCC(C(=O)Nc2cc(Cl)ccc2O)CC1,-11.1
O=C(NCCN1CCOCC1)c1ccc2c(c1)N(Cc1ccc(F)cc1)C(=O)CS2,17.7
CCOc1cc(C(=O)CSc2nnc(CNc3ccc(Cl)cc3)o2)ccc1NC(=O)CC,53.5*
